In the array DNA melting data of Ke et al. (doi:10.1101/2024.01.08.574731):

Legend:
[1] = melting temperature; fluorescence melt of hairpins on a sequencing array, two-state fit, raised by 9.35 °C to match UV melts; settings: sodium 0.088 M
Outline: (§1)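 Cy3 fluorescence of library hairpins on a sequenced MiSeq flow cell, with annealed Cy3 and quencher oligos, was imaged in 50 mM Na-HEPES pH 8.0, 25 mM NaCl in 2.5 °C steps up to 60 °C. Signals were normalised to pre-quench Cy3 and to control variants. Melting temperature and folding enthalpy came from bootstrapped two-state fits, inverse-variance combined over four replicates. Fitted temperatures were raised by 9.35 °C to match UV melts.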

[2] = folding enthalpy; higher = less favourable; fluorescence melt of hairpins on a sequencing array, two-state fit; settings: sodium 0.088 M
Outline: as §1

GGCTGTGCGAAAGCAGCC (((..(((....))))))
Tm [1]: 57.5 °C | folding enthalpy [2]: -27.1 kcal/mol

GCTCCGCGAAAGCTGAGC ((((.((....)).))))
Tm [1]: 61.1 °C | folding enthalpy [2]: -32.3 kcal/mol

GGTTAGGGAAACTTGACC (((.(.(....).).)))
Tm [1]: 28 °C | folding enthalpy [2]: -18.9 kcal/mol

GTCAACGAAAGTTTAGAC ((((((....)))..)))
Tm [1]: 31.3 °C | folding enthalpy [2]: -16.1 kcal/mol

GCGTCGCGAAAGCGCAGC ((..(((....)))..))
Tm [1]: 57.5 °C | folding enthalpy [2]: -19.9 kcal/mol

GCATCGCGAAAGCTAAGC ((.(.((....)).).))
Tm [1]: 30.7 °C | folding enthalpy [2]: -6.7 kcal/mol

GATAGGGGAAACCCCATC (((.(((....))).)))
Tm [1]: 35.6 °C | folding enthalpy [2]: -16.9 kcal/mol

GGATGGGGAAACCTATCC ((((.((....)).))))
Tm [1]: 47.2 °C | folding enthalpy [2]: -29.4 kcal/mol

GGACAAACGAAAGTTTCC (((..(((....))))))
Tm [1]: 25.4 °C | folding enthalpy [2]: -9.9 kcal/mol

GAAGACGGAAACATCTTC (((((.(....).)))))
Tm [1]: 29.8 °C | folding enthalpy [2]: -20 kcal/mol

GCCAACGAAAGTTTGGGC ((((((....)))..)))
Tm [1]: 46 °C | folding enthalpy [2]: -26.9 kcal/mol

GCTTGCGAAAGCATGAGC ((((((....)))..)))
Tm [1]: 52.6 °C | folding enthalpy [2]: -22.9 kcal/mol

GCAACCGCGAAAGCGTGC (((..(((....))))))
Tm [1]: 44.7 °C | folding enthalpy [2]: -14.3 kcal/mol

GGAATAGAAATATTCC ((((((....))))))
Tm [1]: 41.7 °C | folding enthalpy [2]: -29.3 kcal/mol

GACGCACGAAAGTGTGTC (((.(((....))).)))
Tm [1]: 61.8 °C | folding enthalpy [2]: -45.6 kcal/mol

GCGAGATGTCGC ((((....))))
Tm [1]: 49.4 °C | folding enthalpy [2]: -19.1 kcal/mol

GACTATGAAAATAGTC ((((((....))))))
Tm [1]: 49.5 °C | folding enthalpy [2]: -32.8 kcal/mol

GCCACCGAAAGGTGAGGC ((((((....)))..)))
Tm [1]: 54.9 °C | folding enthalpy [2]: -14.1 kcal/mol

GGTGAAGCGAAAGCTACC (((..(((....))))))
Tm [1]: 40.5 °C | folding enthalpy [2]: -17.1 kcal/mol

GGTTGGGGAAACCCGACC (((.(((....))).)))
Tm [1]: 56.7 °C | folding enthalpy [2]: -32.4 kcal/mol

GATCTCTACGAGATC ((((((...))))))
Tm [1]: 55.1 °C | folding enthalpy [2]: -40 kcal/mol

GCCGCAACGAAAGTTGGC (((..(((....))))))
Tm [1]: 48 °C | folding enthalpy [2]: -11.2 kcal/mol

GCTATGTCGAAAGACAGC (((..(((....))))))
Tm [1]: 41.5 °C | folding enthalpy [2]: -14 kcal/mol

GCTATCGAAAGATCGAGC ((((((....)))..)))
Tm [1]: 29.7 °C | folding enthalpy [2]: -10.1 kcal/mol

GCGTCGCGAAAGCGGGGC ((..(((....)))..))
Tm [1]: 67.4 °C | folding enthalpy [2]: -29 kcal/mol

GCGCGGCGAAAGCAGGGC ((.(.((....)).).))
Tm [1]: 63.2 °C | folding enthalpy [2]: -19.8 kcal/mol

GATCGTGTCGACGATC ((((((....))))))
Tm [1]: 60.3 °C | folding enthalpy [2]: -33.9 kcal/mol

GTGCGCGAAAGCGACAC ((((((....))).)))
Tm [1]: 63.8 °C | folding enthalpy [2]: -16.9 kcal/mol

GATCTCGCTGAGATC ((((((...))))))
Tm [1]: 53.8 °C | folding enthalpy [2]: -43.6 kcal/mol

GCGCTGGGAAACCAACGC (((.(((....))).)))
Tm [1]: 52.7 °C | folding enthalpy [2]: -47.8 kcal/mol

GTGAGCGAAAGCTATCAC ((((((....)))..)))
Tm [1]: 37.6 °C | folding enthalpy [2]: -18.3 kcal/mol

GCAGTTGGAAACAACTGC (((((((....)))))))
Tm [1]: 62.5 °C | folding enthalpy [2]: -63.5 kcal/mol

GTGGCCGAAAGGCACCAC ((((((....)))..)))
Tm [1]: 43.6 °C | folding enthalpy [2]: -12.3 kcal/mol

GATCGGCTTACCGATC ((((((....))))))
Tm [1]: 57.7 °C | folding enthalpy [2]: -35.4 kcal/mol

GGGCCTCGAAAGAGCCCC (((.(((....))).)))
Tm [1]: 57.2 °C | folding enthalpy [2]: -15.7 kcal/mol

GCGAAAGCTCGC ((((....))))
Tm [1]: 56.8 °C | folding enthalpy [2]: -11 kcal/mol

GCAGCCGAAAGGCGTTGC ((((((....)))..)))
Tm [1]: 53.3 °C | folding enthalpy [2]: -13.8 kcal/mol

GAGAAGCCGAAAGGCCTC (((..(((....))))))
Tm [1]: 37.4 °C | folding enthalpy [2]: -12.7 kcal/mol

GCACCCGAAAGGGACTGC ((((((....)))..)))
Tm [1]: 40.8 °C | folding enthalpy [2]: -16 kcal/mol

GGCTCAGGAAACCAAGCC ((((..(....)..))))
Tm [1]: 35.3 °C | folding enthalpy [2]: -31.6 kcal/mol

GGTCGAGGAAACTTGACC ((((.((....)).))))
Tm [1]: 51.9 °C | folding enthalpy [2]: -32 kcal/mol

GCGAAGGTCGC ((((...))))
Tm [1]: 49.9 °C | folding enthalpy [2]: -15.3 kcal/mol

GTGAAAGCGAAAGCTCAC (((..(((....))))))
Tm [1]: 47.6 °C | folding enthalpy [2]: -23.9 kcal/mol

GGGTTTGGAAACAGACCC ((((.((....)).))))
Tm [1]: 48.8 °C | folding enthalpy [2]: -39.9 kcal/mol

CTGGTGAAAACCAG (((((....)))))
Tm [1]: 52.8 °C | folding enthalpy [2]: -20.3 kcal/mol

GAAGGGCGAAAGCCTTC (((.(((....))))))
Tm [1]: 50.8 °C | folding enthalpy [2]: -14.3 kcal/mol

GACTTCGGAAACGAAGTC (((((((....)))))))
Tm [1]: 66.3 °C | folding enthalpy [2]: -38.6 kcal/mol

GGACACGAAAGTGATTCC ((((((....)))..)))
Tm [1]: 31.7 °C | folding enthalpy [2]: -14.7 kcal/mol

GGGACTGGAAACAGCCCC (((.(((....))).)))
Tm [1]: 51.9 °C | folding enthalpy [2]: -35.3 kcal/mol

GGGCAGAAATGCCC (((((....)))))
Tm [1]: 65.2 °C | folding enthalpy [2]: -24 kcal/mol

GCAGAGCGAAAGCTCCGC ((.((((....)))).))
Tm [1]: 61.1 °C | folding enthalpy [2]: -16.8 kcal/mol

GATCATCATTATGATC ((((((....))))))
Tm [1]: 46.8 °C | folding enthalpy [2]: -34.6 kcal/mol

GCACTCTCGAAAGAGTGC (((..(((....))))))
Tm [1]: 65 °C | folding enthalpy [2]: -45.9 kcal/mol

GTCTACCGAAAGGTTGAC (((.(((....))).)))
Tm [1]: 52.6 °C | folding enthalpy [2]: -40.5 kcal/mol

GGGGAGGGAAACCTCCTC (.(((((....))))).)
Tm [1]: 53.4 °C | folding enthalpy [2]: -15.6 kcal/mol

GGAATCGAAAGATACTCC ((((((....)))..)))
Tm [1]: 24.7 °C | folding enthalpy [2]: -9.63 kcal/mol

CGCACGGAAACGTTAGCG ((((((....)))..)))
Tm [1]: 44.8 °C | folding enthalpy [2]: -31.9 kcal/mol

GCATTTCGAAAGAATGC (((.(((....))))))
Tm [1]: 45.5 °C | folding enthalpy [2]: -30.5 kcal/mol

GATCTCTACGGAGATC ((((((....))))))
Tm [1]: 55.6 °C | folding enthalpy [2]: -36 kcal/mol

GAACACGGAAACGTATTC (((.(((....))).)))
Tm [1]: 33 °C | folding enthalpy [2]: -22.6 kcal/mol

GCATGCGAAAGCAGCTGC ((((((....)))..)))
Tm [1]: 54 °C | folding enthalpy [2]: -17.9 kcal/mol

GGCTCAGGAAACTGGGTC (.(.(((....))).).)
Tm [1]: 38 °C | folding enthalpy [2]: -25.9 kcal/mol

GATCTTAGGCAAGATC ((((((....))))))
Tm [1]: 42.8 °C | folding enthalpy [2]: -27.9 kcal/mol

GCCCCCGAAAGGGAGGGC ((((((....)))..)))
Tm [1]: 59.8 °C | folding enthalpy [2]: -30 kcal/mol

GATCCTACGAAGGATC ((((((....))))))
Tm [1]: 50.3 °C | folding enthalpy [2]: -35.9 kcal/mol

GGGTGATCGAAAGATCCC (((..(((....))))))
Tm [1]: 50.2 °C | folding enthalpy [2]: -19 kcal/mol

GCTAAAGAAATTTAGC ((((((....))))))
Tm [1]: 41.7 °C | folding enthalpy [2]: -28.8 kcal/mol

GAGTGACGAAAGTCGCTC (((.(((....))).)))
Tm [1]: 64.8 °C | folding enthalpy [2]: -38.9 kcal/mol

GACTTAGCGAAAGCTGTC (((..(((....))))))
Tm [1]: 43.8 °C | folding enthalpy [2]: -14.6 kcal/mol

GTAAACGGAAACGTTTAC (((((((....)))))))
Tm [1]: 57.8 °C | folding enthalpy [2]: -47.3 kcal/mol

GAAACCGAAAGGTTGTTC ((((((....)))..)))
Tm [1]: 36.8 °C | folding enthalpy [2]: -13.7 kcal/mol

CGCGATCGGAAACGAGCG (((..(((....))))))
Tm [1]: 53 °C | folding enthalpy [2]: -34.2 kcal/mol

GCCATCGAAAGATTCGGC ((((((....)))..)))
Tm [1]: 36.9 °C | folding enthalpy [2]: -21 kcal/mol

GGTAACGGAAACGCTACC ((((.((....)).))))
Tm [1]: 43.7 °C | folding enthalpy [2]: -29.7 kcal/mol

GTTGAGGGAAACCTCAAC (((((((....)))))))
Tm [1]: 59.8 °C | folding enthalpy [2]: -42.2 kcal/mol

GGTCACGGAAACGTGGTC (..((((....))))..)
Tm [1]: 39.6 °C | folding enthalpy [2]: -16.8 kcal/mol

GAGTGCACGAAAGTGCTC (((..(((....))))))
Tm [1]: 37.4 °C | folding enthalpy [2]: -7.52 kcal/mol

GCAGGCGAAAGCCGTGC ((((((....))).)))
Tm [1]: 62.8 °C | folding enthalpy [2]: -17.1 kcal/mol

GCCACGCGAAAGCACGGC (((..((....))..)))
Tm [1]: 61.9 °C | folding enthalpy [2]: -35.9 kcal/mol

GGATTGGAAACAATCC ((((((....))))))
Tm [1]: 55.5 °C | folding enthalpy [2]: -36.7 kcal/mol

GATCGTGATAACGATC ((((((....))))))
Tm [1]: 63.6 °C | folding enthalpy [2]: -40.2 kcal/mol

GCGATGCGTCGC ((((....))))
Tm [1]: 64.5 °C | folding enthalpy [2]: -20.1 kcal/mol

GGGTTAGGAAACTGACCC ((((.((....)).))))
Tm [1]: 50 °C | folding enthalpy [2]: -34.6 kcal/mol

GCACGACCGAAAGGTTGC (((..(((....))))))
Tm [1]: 38.1 °C | folding enthalpy [2]: -14.4 kcal/mol

GGGTCAGGAAACTGGCCC (((.(((....))).)))
Tm [1]: 60.4 °C | folding enthalpy [2]: -41.8 kcal/mol

GAAGACGGAAACGTCCTC ((.((((....)))).))
Tm [1]: 35.9 °C | folding enthalpy [2]: -11.9 kcal/mol

GCGGGGCGAAAGCCTAGC ((..(((....)))..))
Tm [1]: 64.2 °C | folding enthalpy [2]: -19.2 kcal/mol

GATCTGGCGGCAGATC ((((((....))))))
Tm [1]: 53.3 °C | folding enthalpy [2]: -53.2 kcal/mol

GGATACGAAAGTAGTTCC ((((((....)))..)))
Tm [1]: 25 °C | folding enthalpy [2]: -9.9 kcal/mol

GAGCCAGGAAACCGGCTC (((((.(....).)))))
Tm [1]: 56.6 °C | folding enthalpy [2]: -37.5 kcal/mol

GTCGACGAAAGTCTCGAC ((((((....)))..)))
Tm [1]: 41.8 °C | folding enthalpy [2]: -18.3 kcal/mol

GGAGGCGAAAGCCCTCC ((((((....))).)))
Tm [1]: 61.1 °C | folding enthalpy [2]: -18.1 kcal/mol
